Data set [1] can be described thus: Selectivity ratio of CC50 for MDCK cells to EC50 for oseltamivir resistant-Influenza A virus A/TW/6663/09 (H1N1). Format: toxicity. As to conditions: dog, read-out: Ratio CC50/EC50. In short, it runs like this:
(§1)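 MDCK cells (2 × 10^4/well, E10, 16–24 h) infected at nine-fold TCID50 with compound for 72 h, 37 °C, 5% CO2. Cells were fixed in 4% paraformaldehyde and stained with crystal violet; EC50 is from Reed–Muench. For CC50, cells had compound alone for 72 h, then MTT 3 h, DMSO, A570, Reed–Muench. SI = CC50/EC50; three independent experiments.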

Data set [2] relates to Influenza A virus. As to the kind of experiment: Antiviral activity against oseltamivir resistant-Influenza A virus A/TW/6663/09 (H1N1) infected in MDCK cells after 72 hrs by crystal violet-staining based assay. Format: functional, organism-based. The procedure, abridged: (§2)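 Cells seeded at 2 × 10^4/well in E10 (DMEM, 10% FBS), 16–24 h at 37 °C/5% CO2, washed with DPBS, then infected at nine-fold TCID50 with or without serial compound concentrations. Influenza is run in MDCK and enterovirus/rhinovirus in RD. Incubated 72 h, fixed in 4% paraformaldehyde, stained with 0.1% crystal violet, and read for cell density. EC50 = 50% CPE inhibition by Reed–Muench; mean ± S.D. of at least three runs.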

A short description of data set [3]: Selectivity ratio of CC50 for MDCK cells to EC50 for oseltamivir resistant-Influenza A virus A/TW/7855/09 (H1N1). Format: toxicity. The conditions noted are these: dog, read-out: Ratio CC50/EC50. The procedure, abridged: as §1
Data set [4] has as its system Influenza A virus. Description: Antiviral activity against oseltamivir resistant-Influenza A virus A/TW/7855/09 (H1N1) infected in MDCK cells after 72 hrs by crystal violet-staining based assay. Format: functional, organism-based. In short, it runs like this: as §2

This note sets out measurements from ChEMBL document CHEMBL4316597, “Design, Synthesis, and Biological Evaluation of Itaconic Acid Derivatives as Potential Anti-Influenza Agents” (J Med Chem, 2019).

The structures appear in SMILES notation.

For orientation: EC50 means the concentration at which the effect is half-maximal. Read a high EC50 as lower potency in that assay. For `C=C(CC(=O)Nc1ccc(F)cc1F)C(=O)Nc1ccc(F)cc1F`, the selectivity ratio in data set [1] worked out at 18; in data set [3] it was 33. Moreover, the EC50 in the data set with Influenza A virus [2] was found to be 4.83 µM; in the data set with Influenza A virus [4] it was 2.6 µM.
